Test results: ChEMBL document CHEMBL1165920, “Structural determinants for the inhibitory ligands of orotidine-5'-monophosphate decarboxylase” (Bioorg Med Chem, 2010)
Activity calls are given as the source filed them. The calls are words filed in the database; no cut-off is given here.

Assays:
[1] = molecular target: T1, Orotidine phosphate decarboxylase (Plasmodium falciparum) (UniProt Q8T6J6); settings: 0.5 to 5 mM
T1 sequence (whole entry): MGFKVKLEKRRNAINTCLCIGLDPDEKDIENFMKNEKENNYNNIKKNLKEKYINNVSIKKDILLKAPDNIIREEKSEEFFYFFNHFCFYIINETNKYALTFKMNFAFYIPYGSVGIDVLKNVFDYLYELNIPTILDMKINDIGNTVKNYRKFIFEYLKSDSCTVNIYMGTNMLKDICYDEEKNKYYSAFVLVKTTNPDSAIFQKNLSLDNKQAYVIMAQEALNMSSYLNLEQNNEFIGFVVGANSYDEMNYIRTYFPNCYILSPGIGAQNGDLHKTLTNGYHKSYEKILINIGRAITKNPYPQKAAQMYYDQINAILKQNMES

[2] = Inhibition of Helicobacter pylori uridine 5'-monophosphate synthase after overnight incubation at room temperature by VP-ITC microcalorimetry
Procedure, shortened: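 Reversible inhibition measured by ITC with Hp ODCase (final 60 nM) and 20 µM OMP substrate. Assay buffer was degassed 50 mM Tris pH 7.5 with 1 mM DTT. Inhibitor series were 0.25–1.5 µM or 0.25–2.5 mM. Ki was fitted as competitive from Ki(app) = Ki(1+[S]/KM).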

[3] = molecular target: Orotidine 5'-phosphate decarboxylase (Methanobacterium thermoautotrophicum) (UniProt O26232); assay: Competitive inhibition of Methanothermobacter thermautotrophicus uridine 5'-monophosphate synthase after overnight incubation at room temperature by Lineweaver-Burke plot analysis
Chain of Orotidine 5'-phosphate decarboxylase (Methanobacterium thermoautotrophicum) (O26232 whole entry, looked up): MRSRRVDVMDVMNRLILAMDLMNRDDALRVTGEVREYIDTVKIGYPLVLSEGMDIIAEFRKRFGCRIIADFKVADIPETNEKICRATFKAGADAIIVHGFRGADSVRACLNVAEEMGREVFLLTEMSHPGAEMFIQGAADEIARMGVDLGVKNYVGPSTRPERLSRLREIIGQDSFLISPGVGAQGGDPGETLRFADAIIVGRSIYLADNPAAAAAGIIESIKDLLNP
Procedure, shortened: (§1)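 Isothermal titration calorimetry with Mt ODCase (final 20 nM). Enzyme stock was kept in 50 mM Tris pH 7.5, 20 mM DTT, 40 mM NaCl overnight at rt. Assay buffer was degassed 50 mM Tris pH 7.5 with 1 mM DTT. Run at 55 °C, started by injecting 5 mM OMP in 50 mM Tris. Inhibitor series spanned 5–40 µM or 0.5–5 mM. Competitive Ki was derived from Ki(app) = Ki(1+[S]/KM).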

[4] = molecular target: Orotidine 5'-phosphate decarboxylase (Methanobacterium thermoautotrophicum, UniProt O26232); assay: Inhibition of Methanothermobacter thermautotrophicus uridine 5'-monophosphate synthase after overnight incubation at room temperature by VP-ITC microcalorimetry
Chain of Orotidine 5'-phosphate decarboxylase (Methanobacterium thermoautotrophicum, UniProt O26232) (O26232 whole entry): as the sequence (O26232 whole entry, looked up) above
Procedure, shortened: as §1

[5] = molecular target: T2, Orotidine 5'-phosphate decarboxylase (Saccharomyces cerevisiae S288c, UniProt P03962); assay: Inhibition of Saccharomyces cerevisiae uridine 5'-monophosphate synthase after overnight incubation at room temperature by VP-ITC microcalorimetry
T2 sequence (P03962 whole entry): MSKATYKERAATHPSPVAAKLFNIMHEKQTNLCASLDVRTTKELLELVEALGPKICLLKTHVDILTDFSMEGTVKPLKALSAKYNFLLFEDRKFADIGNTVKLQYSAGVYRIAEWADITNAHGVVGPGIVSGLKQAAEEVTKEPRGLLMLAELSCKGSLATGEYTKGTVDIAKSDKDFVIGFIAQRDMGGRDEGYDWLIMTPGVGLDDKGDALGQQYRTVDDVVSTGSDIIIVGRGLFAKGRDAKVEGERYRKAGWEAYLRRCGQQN

[6] = molecular target: T2, Orotidine 5'-phosphate decarboxylase; assay: Inhibition of Saccharomyces cerevisiae uridine 5'-monophosphate synthase

Compound	inhibition [1]	Ki [2] [nM]	inhibition [3]	Ki [4] [nM]	Ki [5] [nM]	Ki [6] [nM]
N#Cc1cc(=O)[nH]c(=O)n1[C@@H]1O[C@H](COP(=O)(O)O)[C@@H](O)[C@H]1O	Active	–	–	–	–	–
NC(=O)c1[nH]nc([C@@H]2O[C@H](COP(=O)(O)O)[C@@H](O)[C@H]2O)c1O	–	130	Active	6200	5	–
O=c1cc(O)n([C@@H]2O[C@H](COP(=O)(O)O)[C@@H](O)[C@H]2O)c(=O)[nH]1	–	–	–	–	0.009	0.0088
